The source of these data is ChEMBL document CHEMBL3244289, “Synthesis and antibacterial activity of 2'-substituted chelocardin analogues” (1979).

Active and inactive are the calls of the source. No cut-off for these calls is given here.

Assay [1] concerns Staphylococcus aureus. The experiment in a line: Antibacterial activity against Staphylococcus aureus 45 by two-fold agar dilution method. It is filed as functional. The procedure, abridged:
(§1)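 MIC determined by twofold serial dilution in brain-heart infusion agar. Values are reported in µg/mL.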

For assay [2], the system named is Staphylococcus aureus. The experiment in a line: Antibacterial activity against Staphylococcus aureus Smith by two-fold agar dilution method. It is filed as functional. The procedure, abridged:
as §1

Assay [3] deals with Streptococcus pyogenes. The experiment in a line: Antibacterial activity against Streptococcus pyogenes C-203 by two-fold agar dilution method. It is filed as functional. The method in brief:
as §1

The test system of assay [4] is Enterococcus. As to the kind of experiment: Antibacterial activity against Enterococcus 89 by two-fold agar dilution method. It is filed as functional. The method in brief:
as §1

Assay [5] relates to Escherichia coli. As to the kind of experiment: Antibacterial activity against Escherichia coli Juhl by two-fold agar dilution method. It is filed as functional. The procedure, abridged:
as §1

The subject of assay [6] is Klebsiella pneumoniae. The experiment in a line: Antibacterial activity against Klebsiella pneumoniae 8045 by two-fold agar dilution method. It is filed as functional. The procedure, abridged: as §1
Assay [7] concerns Pasteurella multocida. The experiment in a line: Antibacterial activity against Pasteurella multocida 10544 by two-fold agar dilution method. It is filed as functional. The procedure, abridged: as §1
Assay [8] has as its system Proteus vulgaris. The experiment in a line: Antibacterial activity against Proteus vulgaris by two-fold agar dilution method. It is filed as functional. The method in brief: as §1
Assay [9] deals with Proteus mirabilis. As to the kind of experiment: Antibacterial activity against Proteus mirabilis by two-fold agar dilution method. It is filed as functional. The procedure, abridged:
as §1

For assay [10], the system named is Salmonella typhi. As to the kind of experiment: Antibacterial activity against Salmonella typhi by two-fold agar dilution method. It is filed as functional, Salmonella enterica subsp. enterica serovar Typhi. The conditions noted are these: Salmonella enterica. The method in brief: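 MIC in µg/mL by twofold serial agar dilution on brain-heart infusion agar.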

The test system of assay [11] is Pseudomonas aeruginosa. As to the kind of experiment: Antibacterial activity against Pseudomonas aeruginosa by two-fold agar dilution method. It is filed as functional, organism-based. The method in brief: as §1
For assay [12], the system named is Proteus mirabilis. As to the kind of experiment: Antibacterial activity against Proteus mirabilis infected in po dosed mouse assessed as protection against bacterial infection. It is filed as functional. The procedure, abridged:
(§2)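 Mice were challenged intraperitoneally with Proteus mirabilis, and compound was given by the line's route (oral or subcutaneous). The CD50 is the total dose in mg/kg that protects 50% of challenged mice.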

The test system of assay [13] is Proteus mirabilis. As to the kind of experiment: Antibacterial activity against Proteus mirabilis infected in sc dosed mouse assessed as protection against bacterial infection. It is filed as functional. The method in brief: as §2

As for `C/C(=N\N1CCN(C)CC1)C1=C(O)[C@H](N)[C@@H]2Cc3c(c(O)c4c(O)c(C)ccc4c3C)C(=O)[C@]2(O)C1=O.Cl`, the MIC in [1] came to 6.2 µg/mL; in [2], 6.2 µg/mL; in assay [3] it was 3.1 µg/mL; in assay [4] it was 12.5 µg/mL; in assay [5], 6.2 µg/mL; in [6], 3.1 µg/mL. Besides, the minimum inhibitory concentration (MIC) in [7] is 0.78 µg/mL; in assay [8], 6.2 µg/mL; in assay [9], 6.2 µg/mL; in assay [10] it was 3.1 µg/mL. For the same compound, the result in assay [11] was inactive. The CD50 in assay [12] is 25 mg/kg; in assay [13] it was 12.5 mg/kg.

In the case of `CC(=O)C1=C(O)[C@H](N)[C@@H]2Cc3c(c(O)c4c(O)c(C)ccc4c3C)C(=O)[C@]2(O)C1=O.Cl` [CETOCYCLINE HYDROCHLORIDE], the MIC in [1] was found to be 6.2 µg/mL; in assay [2], 3.1 µg/mL; in assay [3], 3.1 µg/mL; in assay [4], 6.2 µg/mL; in assay [5], 6.2 µg/mL; in assay [6] it was 3.1 µg/mL. Also, the minimal inhibitory concentration (MIC) is 0.39 µg/mL in assay [7], 1.56 µg/mL in [8], 1.56 µg/mL in assay [9] and 1.5 µg/mL in assay [10]. Further, the outcome in [11] was inactive. Further, the results for the CD50 in [12] and in [13] were 200 mg/kg and 12.5 mg/kg, respectively.

With `C/C(=N\NC(=N)N)C1=C(O)[C@H](N)[C@@H]2Cc3c(c(O)c4c(O)c(C)ccc4c3C)C(=O)[C@]2(O)C1=O.Cl`, the minimum inhibitory concentration (MIC) in assay [1] is 50 µg/mL; in assay [2] it was 50 µg/mL; in assay [3], 25 µg/mL; in assay [4] it was 50 µg/mL; in assay [5] it was 25 µg/mL; in assay [6], 12.5 µg/mL. For the same compound, the MIC in assay [7] is 3.1 µg/mL; in [8], 12.5 µg/mL; in assay [9], 12.5 µg/mL; in assay [10] it was 25 µg/mL. Also, the outcome in assay [11] was inactive. Also, the CD50 was determined as 100 mg/kg in assay [12] and 12.5 mg/kg in [13].

`C/C(=N\NC(N)=S)C1=C(O)[C@H](N)[C@@H]2Cc3c(c(O)c4c(O)c(C)ccc4c3C)C(=O)[C@]2(O)C1=O.Cl`: the MIC in [1] turned out to be 50 µg/mL; in [2], 50 µg/mL; in [3], 25 µg/mL; in assay [4], 100 µg/mL; in assay [5], 100 µg/mL; in assay [6], 25 µg/mL. Further, the MIC turned out to be 3.1 µg/mL in assay [7], 50 µg/mL in [8], 50 µg/mL in [9] and 25 µg/mL in [10]. In addition, the outcome in assay [11] was inactive.

Regarding `C/C(=N\c1ccc(CC(=O)O)cc1)C1=C(O)[C@H](N)[C@@H]2Cc3c(c(O)c4c(O)c(C)ccc4c3C)C(=O)[C@]2(O)C1=O.Cl`, the MIC worked out at 6.2 µg/mL in assay [1]; 6.2 µg/mL in [2]; 3.1 µg/mL in assay [3]; 12.5 µg/mL in assay [4]; 6.2 µg/mL in assay [5]; 1.56 µg/mL in assay [6]. The MIC in [7] was determined as 0.39 µg/mL; in assay [8], 1.56 µg/mL; in assay [9], 3.1 µg/mL; in assay [10], 1.5 µg/mL. For the same compound, in [11], the outcome was inactive.

For `CCCNC(=O)N/N=C(\C)C1=C(O)[C@H](N)[C@@H]2Cc3c(c(O)c4c(O)c(C)ccc4c3C)C(=O)[C@]2(O)C1=O.Cl`, the MIC is 25 µg/mL in assay [1]; 25 µg/mL in assay [2]; 12.5 µg/mL in [3]; 50 µg/mL in assay [4]; 25 µg/mL in assay [5]; 6.2 µg/mL in assay [6]. Also, the MIC in [7] worked out at 0.78 µg/mL; in assay [8], 6.2 µg/mL; in assay [9], 6.2 µg/mL; in assay [10], 6.2 µg/mL. The outcome in assay [11] was inactive.

`C/C(=N\c1ccc(C(=O)O)cc1)C1=C(O)[C@H](N)[C@@H]2Cc3c(c(O)c4c(O)c(C)ccc4c3C)C(=O)[C@]2(O)C1=O.Cl`: the MIC is 6.2 µg/mL in assay [1]; 3.1 µg/mL in assay [2]; 3.1 µg/mL in assay [3]; 6.2 µg/mL in [4]; 6.2 µg/mL in assay [5]; 1.56 µg/mL in assay [6]. The MIC in [7] was found to be 0.39 µg/mL; in [8] it was 1.56 µg/mL; in [9] it was 3.1 µg/mL; in assay [10] it was 1.5 µg/mL. Besides, the result in assay [11] was inactive.

As to `C/C(=N\NC(=O)Nc1ccccc1Cl)C1=C(O)[C@H](N)[C@@H]2Cc3c(c(O)c4c(O)c(C)ccc4c3C)C(=O)[C@]2(O)C1=O.Cl`, the MIC is 100 µg/mL in [1]; 50 µg/mL in assay [2]; 25 µg/mL in assay [3]; 100 µg/mL in assay [4]; 100 µg/mL in assay [5]; 50 µg/mL in assay [6]. Also, the minimum inhibitory concentration (MIC) came to 6.2 µg/mL in assay [7], 50 µg/mL in assay [8], 50 µg/mL in assay [9] and 50 µg/mL in assay [10]. The outcome in assay [11] was inactive.

For the compound `C/C(=N\NC(N)=O)C1=C(O)[C@H](N)[C@@H]2Cc3c(c(O)c4c(O)c(C)ccc4c3C)C(=O)[C@]2(O)C1=O.Cl`, the MIC is 25 µg/mL in assay [1]; 25 µg/mL in assay [2]; 25 µg/mL in assay [3]; 50 µg/mL in assay [4]; 25 µg/mL in [5]; 12.5 µg/mL in [6]. For the same compound, the MIC came to 1.56 µg/mL in assay [7], 12.5 µg/mL in assay [8], 25 µg/mL in [9] and 6.2 µg/mL in assay [10]. Moreover, in assay [11], the outcome was inactive.

Turning to `C/C(=N\NC(=O)Cc1ccccc1)C1=C(O)[C@H](N)[C@@H]2Cc3c(c(O)c4c(O)c(C)ccc4c3C)C(=O)[C@]2(O)C1=O.Cl`, the MIC in assay [1] was 25 µg/mL; in assay [2], 25 µg/mL; in assay [3], 12.5 µg/mL; in assay [4], 50 µg/mL; in assay [5], 50 µg/mL; in assay [6], 6.2 µg/mL. The MIC was 6.2 µg/mL in assay [7], 12.5 µg/mL in [8], 12.5 µg/mL in assay [9] and 12.5 µg/mL in assay [10]. Moreover, the result in assay [11] was inactive.

`C/C(=N\c1ccc(Br)cc1)C1=C(O)[C@H](N)[C@@H]2Cc3c(c(O)c4c(O)c(C)ccc4c3C)C(=O)[C@]2(O)C1=O.Cl`: the MIC in assay [1] worked out at 12.5 µg/mL; in assay [2], 12.5 µg/mL; in assay [3] it was 12.5 µg/mL; in assay [4] it was 25 µg/mL; in assay [5] it was 25 µg/mL; in assay [6], 3.1 µg/mL. The MIC was 0.39 µg/mL in assay [7], 6.2 µg/mL in [8], 6.2 µg/mL in [9] and 3.1 µg/mL in [10]. Also, the outcome in assay [11] was inactive.

Consider `C/C(=N\NC(=O)c1ccco1)C1=C(O)[C@H](N)[C@@H]2Cc3c(c(O)c4c(O)c(C)ccc4c3C)C(=O)[C@]2(O)C1=O.Cl` (stereo in doubt), for which the minimum inhibitory concentration (MIC) in assay [1] was more than 100 µg/mL; in assay [2], more than 100 µg/mL; in assay [3] it was 50 µg/mL; in [4], more than 100 µg/mL; in assay [5], more than 100 µg/mL; in [6] it was 50 µg/mL. Besides, the MIC in [7] was 3.1 µg/mL; in [8], 50 µg/mL; in [9], 50 µg/mL; in assay [10] it was 25 µg/mL. Further, the result in [11] was inactive.

Regarding `C/C(=N\c1ccc(O)cc1)C1=C(O)[C@H](N)[C@@H]2Cc3c(c(O)c4c(O)c(C)ccc4c3C)C(=O)[C@]2(O)C1=O.Cl`, the MIC in [1] is 12.5 µg/mL; in assay [2] it was 12.5 µg/mL; in assay [3] it was 12.5 µg/mL; in [4] it was 25 µg/mL; in [5], 50 µg/mL; in assay [6], 3.1 µg/mL. In addition, the MIC in [7] is 0.78 µg/mL; in [8], 3.1 µg/mL; in assay [9] it was 6.2 µg/mL; in assay [10], 6.2 µg/mL. Further, the outcome in [11] was inactive.

Take `C/C(=N\NC(=O)c1cccnc1)C1=C(O)[C@H](N)[C@@H]2Cc3c(c(O)c4c(O)c(C)ccc4c3C)C(=O)[C@]2(O)C1=O.Cl`: the MIC in assay [1] is more than 100 µg/mL; in assay [2] it was more than 100 µg/mL; in assay [3], 100 µg/mL; in assay [4], more than 100 µg/mL; in assay [5], 100 µg/mL; in [6], 100 µg/mL. Further, the MIC in assay [7] was 12.5 µg/mL; in assay [8], more than 100 µg/mL; in [9], more than 100 µg/mL; in assay [10] it was 100 µg/mL. In addition, the result in assay [11] was inactive.

Turning to `C/C(=N\N1CCOC1=O)C1=C(O)[C@H](N)[C@@H]2Cc3c(c(O)c4c(O)c(C)ccc4c3C)C(=O)[C@]2(O)C1=O.Cl`, the MIC in assay [1], in [2], in [3], in assay [4], in [5] and in assay [6] was 25 µg/mL each time. For the same compound, the MIC was 1.6 µg/mL in assay [7], 6.2 µg/mL in assay [8], 12.5 µg/mL in assay [9] and 25 µg/mL in assay [10]. Besides, the result in [11] was inactive.

`C/C(=N\c1ccc(C)cc1)C1=C(O)[C@H](N)[C@@H]2Cc3c(c(O)c4c(O)c(C)ccc4c3C)C(=O)[C@]2(O)C1=O.Cl`: the MIC in [1] was 12.5 µg/mL; in [2] it was 12.5 µg/mL; in assay [3] it was 6.2 µg/mL; in assay [4] it was 25 µg/mL; in assay [5], 25 µg/mL; in assay [6], 6.2 µg/mL. In addition, the minimum inhibitory concentration (MIC) in assay [7] was found to be 0.39 µg/mL; in assay [8], 6.2 µg/mL; in assay [9], 6.2 µg/mL; in assay [10], 3.1 µg/mL. Moreover, the result in assay [11] was inactive.
